Assay results reported in ChEMBL document CHEMBL2417474, “Synthesis, antiproliferative and anti-inflammatory activities of some novel 6-aryl-2-(p-(methanesulfonyl)phenyl)-4,5-dihydropyridazi-3(2H)-ones” (Eur J Med Chem, 2013).

Assays:
Type in all cases: functional
OVCAR-8 [1] = assay: Growth inhibition of human OVCAR8 cells assessed as cell growth at 10 uM after 48 hrs by sulforhodamine B assay; settings: OVCAR-8, 48 h, read-out: Activity
IGROV-1 [2] = assay: Growth inhibition of human IGROV1 cells after 48 hrs by sulforhodamine B assay; settings: IGROV-1, 48 h
Procedure, shortened: (§1)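 NCI 60-cell-line panel grown in RPMI-type medium with 5% fetal calf serum and 2 mM L-glutamine. Cells preincubated 24 h, then exposed continuously for 48 h to compound in DMSO at 10^-4 to 10^-8 M (five 10-fold levels). Growth read by SRB protein stain. GI50 is the concentration giving a 50% reduction in net protein increase relative to control cells.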

ACHN [3] = assay: Growth inhibition of human ACHN cells assessed as cell growth at 10 uM after 48 hrs by sulforhodamine B assay; settings: read-out: Activity
COLO 205 = assay: Growth inhibition of human COLO205 cells assessed as cell growth at 10 uM after 48 hrs by sulforhodamine B assay; settings: COLO 205, 48 h, read-out: Activity
OVCAR-5 = assay: Growth inhibition of human OVCAR5 cells after 48 hrs by sulforhodamine B assay; settings: OVCAR-5, 48 h; for CC50: read-out: LC50 (the source's name)
Procedure, shortened: (§2)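 NCI 60-cell-line panel. Cells were grown in medium with 5% fetal calf serum and 2 mM L-glutamine, then preincubated 24 h in plates. Compounds were added from DMSO at five 10-fold concentrations from 100 to 0.01 µM and left on cells continuously for 48 h. Cell growth was read by sulforhodamine B protein stain. GI50 is the concentration that halves net protein increase relative to control cells.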

[4] = Growth inhibition of human NCI-ADR-RES cells assessed as cell growth at 10 uM after 48 hrs by sulforhodamine B assay; settings: read-out: Activity
SK-OV-3 [5] = assay: Growth inhibition of human SKOV3 cells assessed as cell growth at 10 uM after 48 hrs by sulforhodamine B assay; settings: SK-OV-3, 48 h, read-out: Activity
A498 = assay: Growth inhibition of human A498 cells after 48 hrs by sulforhodamine B assay; settings: A498, 48 h; for CC50: read-out: LC50 (the source's name); procedure, shortened: as §1
786-0 = assay: Growth inhibition of human 786-0 cells after 48 hrs by sulforhodamine B assay; settings: 786-0, 48 h; procedure, shortened: as §1
SW-620 = assay: Growth inhibition of human SW620 cells assessed as cell growth at 10 uM after 48 hrs by sulforhodamine B assay; settings: SW-620, 48 h, read-out: Activity
Procedure, shortened: (§3)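 Single-dose NCI screen. Tumor lines were cultured in medium with 5% fetal calf serum and 2 mM L-glutamine, preincubated 24 h, then given compound in DMSO. After 48 h continuous exposure, cell growth was estimated by sulforhodamine B protein assay.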

NCI-H23 = assay: Growth inhibition of human NCI-H23 cells assessed as cell growth at 10 uM after 48 hrs by sulforhodamine B assay; settings: NCI-H23, 48 h, read-out: Activity
SK-OV-3 [6] = assay: Growth inhibition of human SKOV3 cells after 48 hrs by sulforhodamine B assay; settings: SK-OV-3, 48 h; procedure, shortened: as §2
SF-268 = assay: Growth inhibition of human SF268 cells after 48 hrs by sulforhodamine B assay; settings: SF-268, 48 h; for CC50: read-out: LC50 (the source's name); procedure, shortened: as §2
ACHN [7] = assay: Growth inhibition of human ACHN cells after 48 hrs by sulforhodamine B assay; procedure, shortened: as §1
SNB-75 [8] = assay: Growth inhibition of human SNB75 cells after 48 hrs by sulforhodamine B assay; settings: SNB-75, 48 h; for CC50: read-out: LC50 (the source's name); procedure, shortened: as §2
[9] = Growth inhibition of human EKVX cells after 48 hrs by sulforhodamine B assay; settings: for CC50: read-out: LC50 (the source's name); procedure, shortened: as §1
MCF7 = assay: Growth inhibition of human MCF7 cells after 48 hrs by sulforhodamine B assay; settings: MCF7, 48 h; procedure, shortened: as §1
A549 = assay: Growth inhibition of human A549/ATCC cells assessed as cell growth at 10 uM after 48 hrs by sulforhodamine B assay; settings: A549, 48 h, read-out: Activity
HCT-15 = assay: Growth inhibition of human HCT15 cells after 48 hrs by sulforhodamine B assay; settings: HCT-15, 48 h; procedure, shortened: as §1
IGROV-1 [10] = assay: Growth inhibition of human IGROV1 cells assessed as cell growth at 10 uM after 48 hrs by sulforhodamine B assay; settings: IGROV-1, 48 h, read-out: Activity
[11] = Growth inhibition of human Hs 578T cells after 48 hrs by sulforhodamine B assay; procedure, shortened: as §1
K562 [12] = assay: Growth inhibition of human K562 cells after 48 hrs by sulforhodamine B assay; settings: K562, 48 h; for CC50: read-out: LC50 (the source's name); procedure, shortened: as §1
UACC-257 = assay: Growth inhibition of human UACC257 cells assessed as cell growth at 10 uM after 48 hrs by sulforhodamine B assay; settings: UACC-257, 48 h, read-out: Activity; procedure, shortened: as §3
SNB-75 [13] = assay: Growth inhibition of human SNB75 cells assessed as cell growth at 10 uM after 48 hrs by sulforhodamine B assay; settings: SNB-75, 48 h, read-out: Activity
HCT-116 = assay: Growth inhibition of human HCT116 cells after 48 hrs by sulforhodamine B assay; settings: HCT-116, 48 h; procedure, shortened: as §1
Rattus norvegicus = assay: Antiinflammatory activity in Wistar rat assessed as inhibition of carrageenan-induced paw edema at 0.05 mmol/kg, po administered 30 mins prior challenge measured after 5 hrs
Procedure, shortened: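 Wistar rats of either sex, 150–175 g, fasted 16 h, 6 per group. Dosed orally at 0.05 mmol/kg, suspended in 1% CMC in water (10 ml/kg). 30 min later, 0.1 ml of 1% carrageenan in saline injected subplantar into the left hind paw. Paw volume read by plethysmometer at 0, 3 and 5 h. % inhibition = (1 − Vt/Vc) × 100 against the vehicle group.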

K562 [14] = assay: Growth inhibition of human K562 cells assessed as cell growth at 10 uM after 48 hrs by sulforhodamine B assay; settings: K562, 48 h, read-out: Activity
SF-295 = assay: Growth inhibition of human SF295 cells after 48 hrs by sulforhodamine B assay; settings: SF-295, 48 h; procedure, shortened: as §2
OVCAR-8 [15] = assay: Growth inhibition of human OVCAR8 cells after 48 hrs by sulforhodamine B assay; settings: OVCAR-8, 48 h; procedure, shortened: as §2
M14 = assay: Growth inhibition of human M14 cells assessed as cell growth at 10 uM after 48 hrs by sulforhodamine B assay; settings: M14, 48 h, read-out: Activity

## Cc1cc(O)ccc1C1=NN(c2ccc(S(C)(=O)=O)cc2)C(=O)CC1
OVCAR-8 [1]
  growth at 10 µM: 92.3%
IGROV-1 [2]
  GI50: 7.13 µM
  LC50: > 100 µM
  TGI: > 100 µM
ACHN [3]
  growth at 10 µM: 79.7%
COLO 205
  growth at 10 µM: 65.8%
OVCAR-5
  GI50: 53.8 µM
  TGI: > 100 µM
  CC50: > 100 µM
[4]
  growth at 10 µM: 40.6%
SK-OV-3 [5]
  growth at 10 µM: 85%
A498
  GI50: 2780 nM
  TGI: 45.4 µM
  CC50: > 100 µM
786-0
  GI50: 92.5 µM
  LC50: > 100 µM
  TGI: > 100 µM
SW-620
  growth at 10 µM: 46.6%
NCI-H23
  growth at 10 µM: 32.9%
SK-OV-3 [6]
  GI50: 9.77 µM
  LC50: > 100 µM
  TGI: > 100 µM
SF-268
  GI50: 40 µM
  TGI: > 100 µM
  CC50: > 100 µM
ACHN [7]
  GI50: 37.8 µM
  LC50 (concentration killing 50% of starting cells): > 100 µM
  TGI: > 100 µM
SNB-75 [8]
  GI50: 5.53 µM
  TGI: > 75.2 µM
  CC50: > 100 µM
[9]
  GI50: 57.9 µM
  TGI: > 100 µM
  CC50: > 100 µM
MCF7
  GI50: 20.7 µM
  LC50 (concentration killing 50% of cells): > 100 µM
  TGI: > 100 µM
A549
  growth at 10 µM: 72.2%
HCT-15
  GI50: 7.91 µM
  LC50: > 100 µM
  TGI: > 100 µM
IGROV-1 [10]
  growth at 10 µM: 43.5%
[11]
  GI50: 4150 nM
  LC50 (concentration giving 50% net cell kill): > 100 µM
  TGI: > 100 µM
K562 [12]
  GI50: 3740 nM
  TGI: > 100 µM
  CC50: > 100 µM
UACC-257
  growth at 10 µM: 93%
SNB-75 [13]
  growth at 10 µM: 75.2%
HCT-116
  GI50: 3780 nM
  LC50 (concentration killing 50% of cells): > 100 µM
  TGI: > 100 µM
Rattus norvegicus
  inhibition in vivo at 50 µmol/kg: 52.6%
K562 [14]
  growth at 10 µM: 20.6%
SF-295
  GI50: 2870 nM
  LC50 (concentration killing 50% of cells present at start): > 100 µM
  TGI: 12.4 µM
OVCAR-8 [15]
  GI50: 12.3 µM
  LC50: > 100 µM
  TGI: > 100 µM
M14
  growth at 10 µM: 49.2%

## Cc1ccc(C2=NN(c3ccc(S(C)(=O)=O)cc3)C(=O)CC2)cc1
OVCAR-8 [1]
  growth at 10 µM: 31.8%
IGROV-1 [2]
  GI50: 0.83 µM
  LC50: > 100 µM
  TGI: > 100 µM
ACHN [3]
  growth at 10 µM: 54.5%
COLO 205
  growth at 10 µM: 4.23%
OVCAR-5
  GI50: 3.69 µM
  TGI: > 100 µM
  CC50: > 100 µM
[4]
  growth at 10 µM: 6.72%
SK-OV-3 [5]
  growth at 10 µM: 19.9%
A498
  GI50: 140 nM
  TGI: 1.6 µM
  CC50: > 100 µM
786-0
  GI50: 5.78 µM
  LC50: > 100 µM
  TGI: > 100 µM
SW-620
  growth at 10 µM: 8.58%
NCI-H23
  growth at 10 µM: -19.6%
SK-OV-3 [6]
  GI50: 1.15 µM
  LC50: > 100 µM
  TGI: 20.7 µM
SF-268
  GI50: 2.94 µM
  TGI: > 100 µM
  CC50: > 100 µM
ACHN [7]
  GI50: 4.02 µM
  LC50 (concentration killing 50% of starting cells): > 100 µM
  TGI: > 100 µM
SNB-75 [8]
  GI50: 0.54 µM
  TGI: > 9.25 µM
  CC50: > 100 µM
[9]
  GI50: 3.02 µM
  TGI: > 100 µM
  CC50: > 100 µM
MCF7
  GI50: 1.38 µM
  LC50 (concentration killing 50% of cells): > 100 µM
  TGI: > 100 µM
A549
  growth at 10 µM: 36.6%
HCT-15
  GI50: 0.61 µM
  LC50: > 100 µM
  TGI: > 100 µM
IGROV-1 [10]
  growth at 10 µM: 59.2%
[11]
  GI50: 460 nM
  LC50 (concentration giving 50% net cell kill): > 100 µM
K562 [12]
  GI50: 370 nM
  TGI: > 100 µM
  CC50: > 100 µM
UACC-257
  growth at 10 µM: 50.7%
SNB-75 [13]
  growth at 10 µM: 8.1%
HCT-116
  GI50: 410 nM
  LC50 (concentration killing 50% of cells): > 100 µM
  TGI: > 100 µM
Rattus norvegicus
  inhibition in vivo at 50 µmol/kg: 60.5%
K562 [14]
  growth at 10 µM: 11.7%
SF-295
  GI50: 400 nM
  LC50 (concentration killing 50% of cells present at start): > 100 µM
  TGI: 5.36 µM
OVCAR-8 [15]
  GI50: 0.74 µM
  LC50: > 100 µM
  TGI: > 100 µM
M14
  growth at 10 µM: 10.2%
